# Compound activity as filed in PubChem BioAssay.
# HSV augment = HSV replication enhancement. HSV replication augmentation in cells, fold increase. maximum fold increase. 220,000 tested, 0.005% active. AID 1956; in the data active means maximum fold increase above about 1.5; inconclusive means no clear call, values can overlap the other calls; tested in PC3 cells
# Cl transport mod = modulators of human KCC2 chloride dependent transport; Q9H2X9; KCC2 cells, thallium flux FluoZin-2 fluorescence; B-score of Tl+ flux slope (higher = more flux/activation; lower = inhibition) at 10 µM; 190,000 tested, 2.2% active; AID 1456;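 active means thallium flux slope and its plate-corrected score both differing from the plate sample mean at a set confidence after two filtering rounds, in either direction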;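 further: slope of fluorescence scaled to starting intensity during 10 to 20 s after thallium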
# STAT3 activator = activators of IL-6 induced STAT3 signaling; AID 871; U3A cells, IL-6 STAT3-luciferase reporter, luminescence; 100% = signal with IL-6 EC80 alone; 190,000 tested, 0.91% active; activation (% of control), % at 5.6 µM;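 active means activation above the screen-wide mean of compound activation plus 3 SD, cut at about 130% in these data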;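 further: 0% = background luminescence of wells with medium and substrate only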
#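 Material: human U3A cells carrying STAT3-luciferase construct. Measured by: reporter luminescence signal. Timing: compound 1 h, then IL-6 6 h at 37 °C.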
# STAT1 blocker = inhibitors of IFN-gamma induced STAT1 signaling; 200,000 tested, 0.35% active; inhibition, % at 5.5 µM; AID 920; NIH 3T3 STAT1-luciferase reporter, luminescence;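 active means inhibition above a set limit, the mean inhibition across all tested compounds plus 3 SD, cut at about 34% in these data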;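 further: 0% = IFN-gamma with DMSO and 100% = IFN-gamma with 300 µM nifuroxazide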
# STAT1 activator = increases IFN-gamma driven STAT1 reporter signal; NIH 3T3 STAT1-luciferase reporter, luminescence; 100% = IFN-gamma alone, no compound; AID 932; activation (% of control), % at 5.5 µM; 200,000 tested, 2.6% active;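 active means activation above the screen-wide mean activation plus 3 SD, cut at about 130% in these data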;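 further: raw ratio to IFN-gamma control signal so 100% means no change and 0% no light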
# STAT3 inh = reduces IL-6 driven STAT3 reporter signal. inhibition, % at 5.5 µM. U3A cells, IL-6 STAT3-luciferase reporter, luminescence; host cell line lacks STAT1. 190,000 tested, 0.89% active. AID 862;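 active means inhibition above the mean inhibition across all screened compounds plus 3 SD, cut at about 44% in these data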;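 further: 0% = DMSO only wells and 100% = 100 µM nifuroxazide control wells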
# * = called active by the depositor; i = inactive; ? = inconclusive; nt = no result shown. In the library only some 5.5% were active in any assay of this set; here they are far more common.
SMILES,HSV augment,Cl transport mod,STAT3 activator,STAT1 blocker,STAT1 activator,STAT3 inh
COc1ccc(-n2nnnc2S(=O)(=O)CC(=O)N2CCCCC2)cc1,i,nt,82.2,36.1*,67.2,29.2
Cc1ccc(C(=O)/C=C\Nc2ccc(C)c(C)c2)cc1,i,nt,95.8,-39.1,135.9*,6.3
CCNC(=O)CN(C1CCCCC1)S(C)(=O)=O,i,0.128,102.4,-1.4,101.3,-0.4
COC(=O)c1sccc1N/N=C/c1cccc(Oc2ccccc2)c1,i,0.192,97.4,-37.2,137.9*,0.8
COc1ccc(C(=O)Cc2ccc(F)cc2)c(OC)c1,i,-0.541,98.5,-43.6,138.5*,5.6
CCCCNC(=O)CCn1c(=O)c2ccccc2n(CC(=O)NCCc2ccc(OC)c(OC)c2)c1=O,i,0.0254,97.6,13.8,86.8,10.2
Cc1ccc(C2=N/C(=C/N3CCOCC3)C(=O)O2)cc1,i,-0.0263,105.9,-31.0,128.6*,-2.1
CCOc1ccc(NC(=O)COc2ccccc2)c([N+](=O)[O-])c1,i,1.36,89.9,-52.2,148.4*,19.8
O=C(O)c1ccc(NC(=S)NC(NC(=O)c2ccco2)C(Cl)(Cl)Cl)cc1 (stereo unspecified),i,0.311,104.1,4.5,95.9,1.3
CCOc1ccc(C(C)=O)cc1CN1C(=O)C(=O)N(CC)C1=O,i,1.1,107.3,-0.6,100.7,-9.4
COc1ccc(CC(=O)Nc2ccccc2N2CCCCC2)cc1OC,i,-0.188,nt,nt,nt,nt
Cc1ccc(NC(=O)c2c(Cl)nc3ccccn23)cc1,i,0.693,121.6,-44.2,139.4*,-17.7
CCOC(=O)c1c(C)[nH]c(C2=NNC(=NC3CC3)SC2)c1C,i,-0.616,39.8,61.2*,42.8,76.0*
CCCC(=O)NC(c1ccco1)c1cc(Cl)c2cccnc2c1O (stereo unspecified),i,-0.379,103.0,5.6,94.8,-0.9
C=CCN1C(=O)c2cccc3c(N4CCCCC4)ccc(c23)C1=O,?,0.422,95.3,-29.8,125.9,7.8
O=C(CCSc1ccc(Cl)cc1)N1CCCCCC1,i,2.53,102.6,-35.2,131.7*,7.2
Cc1cc(Br)ccc1NCc1ccccn1,i,-0.345,83.2,-16.7,115.0,29.3
CC(C)OC(=O)c1ccc(NC(=O)C2C3CC4OC(=O)C2C4C3)cc1 (stereo unspecified),i,0.469,112.9,-36.2,133.3*,-12.1
O=C(Nc1nnc(-c2ccccc2Cl)o1)c1ccco1,i,0.462,92.7,1.1,99.0,11.5
O=C(Cn1nc(Cc2ccncc2)c2ccccc2c1=O)N1CCc2ccccc2C1,nt,-3.68*,101.2,3.6,96.7,3.8
O=C(NCc1ccccn1)C(=O)Nc1cccc2ccccc12,i,0,94.9,-5.1,103.7,12.5
FC(F)(F)c1nc(=S)c2ccccc2[nH]1,nt,31.9*,98.2,1.8,98.5,10.4
O=C(COc1ccccc1)Nc1ccncc1,i,-0.195,98.3,9.0,90.2,6.4
Cc1ccsc1C(=O)OCC(=O)Nc1sccc1C(N)=O,i,nt,97.8,-35.6,132.3*,7.7
Cc1ccccc1/C=N/N1CCN(c2ccccc2)CC1,i,-2,99.6,-17.6,115.5,4.4
SMILES,HSV augment,Cl transport mod,STAT3 activator,STAT1 blocker,STAT1 activator,STAT3 inh
O=C(O)C(=O)/C(=C\c1ccc([N+](=O)[O-])cc1)c1ccc2ccccc2n1,?,1.27,94.2,-57.8,149.8*,9.2
O=C(CN1C(=O)c2ccccc2C1=O)Nc1cccc(S(=O)(=O)Nc2ccccc2Cl)c1,i,-0.567,105.5,1.1,99.0,-9.1
COc1ccc(C2=C(C#N)C(=O)OC2)cc1,i,-0.449,96.6,36.2*,67.6,5.7
CCOC(=O)NS(=O)(=O)c1ccc(CCNC(=O)c2cc(C)on2)cc1,i,0.708,100.9,-6.9,106.1,1.8
CC1(C)CC(=O)c2cc(N=C/C(C(=O)c3ccccc3)=C(\O)c3ccccc3)c(=O)oc2C1,i,1.24,99.2,-38.1,132.5*,7.2
O=C(NCC1CCCN(C(=O)c2cscn2)C1)c1ccccc1Cl (stereo unspecified),i,0.952,109.3,-14.2,111.3,-8.6
CCOC(=O)CSc1nnc(CNC(=O)c2ccc(OC)cc2)n1C1CCCCC1,i,nt,98.2,6.8,93.6,4.8
CN(C)S(=O)(=O)c1cc(NC(=O)[C@H](Cc2ccccc2)N2C(=O)c3ccccc3C2=O)ccc1Cl,i,0.82,106.6,-7.9,106.9,-6.6
c1ccc(-c2cc3n(c2)CCc2ccccc2-3)cc1,i,0.38,190.8*,-42.5,130.0*,-105.5
CCCc1cc(-c2n[nH]c(=S)n2CC(C)C)cs1,i,15.6*,99.4,0.2,99.9,4.6
Oc1oc(-c2ccccc2)nc1C=Nc1ccccc1,i,-0.566,87.2,-35.0,132.0*,18.4
NC(=S)N/N=C1/CCSc2ccc3ccccc3c21,i,4.35*,91.0,6.1,93.9,15.5
Cc1c(Cl)ccc2c(C(=O)NCCN3CCCCC3)cc(-c3ccccn3)nc12,i,1.1,134.3*,-19.7,115.5,-42.2
COC(=O)c1cccc(-c2ccc(/C=N/N3C(=O)C4C5C=CC(C6CC56)C4C3=O)o2)c1 (stereo unspecified),i,-1.4,103.5,-7.2,107.1,2.2
Cc1cc(Cl)ccc1OCc1cn2cccnc2n1,i,-0.369,91.3,-35.8,133.0*,17.3
COc1cccc(C(=O)CN(C(=O)c2ccc(Cl)cc2Cl)N2C(=O)c3ccccc3C2=O)c1,i,-0.649,107.9,-10.2,109.1,-9.4
COc1ccc(NC(=O)/C=C/c2c(Cl)nc3ccccn23)cc1,i,-1.18,85.6,-21.2,116.9,21.4
Cc1ccc(C2=N/C(=C\N3CCCCC3)C(=O)O2)cc1,i,-1.22,100.0,-45.2,141.6*,7.5
O=C(c1cc2ccccc2oc1=O)N(Cc1ccccc1)Cc1ccc2c(c1)OCO2,i,-0.974,134.9*,-6.5,111.1,-37.5
Cc1ccc(N/C=C/C(=O)c2ccc(C)cc2)cc1,i,nt,80.6,-48.0,144.3*,28.5
CC(C)CC(NC(=O)C(COC(C)(C)C)NC(=O)C(Cc1ccc(O)cc1)NC(=O)C(CO)NC(=O)C(Cc1c[nH]c2ccccc12)NC(=O)C(Cc1cnc[nH]1)NC(=O)C1CCC(=O)N1)C(=O)N[C@@H](CCCN=C(N)N)C(=O)N1CCCC1C(=O)NNC(N)=O (stereo partly specified),i,nt,nt,nt,nt,nt
COc1ccc(C2SCC(C(=O)NCc3ccc(F)cc3)N2C(C)=O)cc1 (stereo unspecified),i,0.723,101.5,-7.2,106.6,3.0
NC(=O)N/N=C/c1ccc(-c2cccc(C(F)(F)F)c2)o1,i,-0.0281,91.4,-23.3,121.8,14.5
O=C(NCc1cccc(Cl)c1)NC(=O)c1csc([N+](=O)[O-])c1,i,-1.11,nt,nt,nt,nt
O=C(CCC1CCCCC1)Nc1ccc(C(=O)c2ccncc2)cc1,i,-0.66,94.8,4.9,93.8,9.8
CCOc1ccc(C(=O)CCc2nc3ccccc3s2)cc1,i,nt,128.0,1.4,98.7,-34.8
Cc1ccc(O)c(C=Nc2cc(C)ccc2O)c1,i,0.105,111.2,7.3,93.4,-9.1
